Calls of active or inactive are those of the source. The calls are words filed in the database; no cut-off is given here.
Legend:
[1] = tested on: Dendritic cell; experiment: Antiinflammatory activity in human dendritic cells assessed as CD14-TLR-4 co-localization at 100 uM incubated for 30 mins by DAPI staining based confocal microscopy; format: functional
How it was run: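 Monocyte-derived DCs (10^5 per chamber) on poly-L-lysine-coated chamber slides were treated for 30 min, then washed, fixed and permeabilized. They were stained with goat anti-TLR-4 (5 µg mL⁻¹) plus AF488 anti-goat, and anti-CD14-APC, with DAPI nuclei. Confocal imaging gave the Pearson CD14/TLR-4 colocalization coefficient per field of 15–20 cells, from two independent assays.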

[2] = tested on: Dendritic cell; experiment: Antiinflammatory activity in human dendritic cells assessed as reduction in LPS-induced TNFalpha production at 100 uM cotreated with LPS measured after 24 hrs by ELISA; format: functional, cell-based
How it was run: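 DCs came from human blood monocytes (Ficoll/Percoll) cultured 5 days with GM-CSF 50 ng ml⁻¹ and IL-4 10 ng ml⁻¹, in RPMI/10% FCS at 37 °C and 5% CO₂. Cells (10^5 per 200 µL) got E. coli K12 LPS (100 ng mL⁻¹) plus compound at the same time. After 24 h, supernatant TNF-α was measured by ELISA, with at least 3 donors and mean ± SEM.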

[3] = tested on: Dendritic cell; experiment: Antiinflammatory activity in human dendritic cells assessed as reduction in LPS-induced TNFalpha production at 100 uM pretreated with LPS for 30 mins followed by compound addition measured after 24 hrs by ELISA; format: functional, cell-based
How it was run: (§1)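 Monocyte-derived DCs (10^5 per 200 µL) were stimulated with ultrapure E. coli K12 LPS (100 ng mL⁻¹). Compound was added 0.5, 2, 4 or 6 h after LPS. TNF-α in the supernatant was measured by ELISA 24 h after stimulation, as mean ± SD of more than 3 independent assays.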

[4] = tested on: Dendritic cell; experiment: Antiinflammatory activity in human dendritic cells assessed as reduction in LPS-induced CD83 expression on cell surface at 100 uM pretreated with LPS upto 6 hrs followed by compound addition measured after 24 hrs by FACS analysis; format: functional, cell-based
[5] = tested on: Dendritic cell; experiment: Antiinflammatory activity in human dendritic cells assessed as reduction in LPS-induced CD86 expression on cell surface at 100 uM pretreated with LPS upto 6 hrs followed by compound addition measured after 24 hrs by FACS analysis; format: functional, cell-based
[6] = tested on: Dendritic cell; experiment: Antiinflammatory activity in human dendritic cells assessed as reduction in LPS-induced TNFalpha production at 100 uM pretreated with LPS up to 6 hrs followed by compound addition measured after 24 hrs by ELISA; format: functional, cell-based; how it was run: as §1
[7] = tested on: Dendritic cell; experiment: Antiinflammatory activity in human dendritic cells assessed as reduction in CD14 receptor cell surface expression at 100 uM incubated for 30 mins by flow cytometric analysis; format: functional, cell-based
How it was run: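 Monocyte-derived DCs (10^5 in 200 µL complete medium) were exposed for 30 min at 37 °C without LPS. They were then washed, held on ice, stained with anti-CD14-PE, and surface CD14 was read by flow cytometry.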

In the case of `CCCCCCCCCCCCC#CC#CCCCCCCCCC(=O)NC(COCCC(=O)NCCOCCOCCOCCO[C@H]1O[C@H](CO)[C@@H](O)[C@H](O)[C@@H]1O)(COCCC(=O)NCCOCCOCCOCCO[C@H]1O[C@H](CO)[C@@H](O)[C@H](O)[C@@H]1O)COCCC(=O)NCCOCCOCCOCCO[C@H]1O[C@H](CO)[C@@H](O)[C@H](O)[C@@H]1O`, the Activity [1] was “Active”, the inhibition [2] was “Active” and the inhibition [3] was “Active”. The inhibition [4] was “inactive”, the inhibition [5] was “inactive” and the inhibition [6] was “inactive”. The inhibition [7] was “Active”.
